Measured values: ChEMBL document CHEMBL3046016, “Antifeedant and growth inhibitory effects of some neo-clerodane diterpenoids isolated from Clerodendron species (Verbenaceae) on Earias vitella and Spodoptera litura” (2003)

Experiments:
Format in all cases: functional
Earias vittella [1] = test: Insecticidal activity against adult Earias vitella assessed as adult deformity at 5 ug/cm3 administered through artificial diet containing Abelmoschus esculentus seed powder (reference value: 4%)
Earias vittella [2] = test: Insecticidal activity against pupal stage of Earias vitella assessed as pupal mortality at 10 ug/cm3 administered through artificial diet containing Abelmoschus esculentus seed powder (reference value: 8%)
Earias vittella [3] = test: Insecticidal activity against pupal stage of Earias vitella assessed as pupal weight at 10 ug/cm3 administered through artificial diet containing Abelmoschus esculentus seed powder (reference value: 88.2 +/- 4.01 mg)
Earias vittella [4] = test: Antifeedant activity against third-instar larval stage of Earias vitella assessed as decrease in diet consumption at 5 ug/cm3 administered through artificial diet containing Abelmoschus esculentus seed powder after 24 hr relative to acetone-treated control; design: scale not given: the % may be the effect or the level left
Outline: (§1)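 Artificial diet was modified Klein medium with bhendi (Abelmoschus esculentus) seed powder in place of alfalfa. Compound in acetone was mixed into bhendi meal 12 h before diet preparation so the solvent evaporated. One 3 g diet cube was given to five freshly molted third-instar larvae in a muslin-covered container. After 24 h the cubes were weighed. %AF = 100 − (treated/control)×100.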

Spodoptera litura [5] = test: Insecticidal activity against pupal stage of Spodoptera litura in compound-treated castor leaves assessed as pupal duration time at 10 ug/cm2 (reference value: 9.2 +/- 0.74 days)
Spodoptera litura [6] = test: Insecticidal activity against pupal stage of Spodoptera litura in compound-treated castor leaves assessed as pupal weight at 10 ug/cm2 (reference value: 302.4 +/- 5.9 mg)
Earias vittella [7] = test: Insecticidal activity against third-instar larval stage of Earias vitella assessed as larval mortality at 10 ug/cm3 administered through artificial diet containing Abelmoschus esculentus seed powder (reference value: 4%)
Spodoptera litura [8] = test: Insecticidal activity against adult Spodoptera litura in compound-treated castor leaves assessed as adult emergence at 10 ug/cm2 relative to control
Spodoptera litura [9] = test: Antifeedant activity against third-instar larval stage of Spodoptera litura in compound-treated castor leaves assessed as decrease in diet consumption at 10 ug/cm2 after 24 hr by no-choice leaf disk assay relative to acetone-treated control; design: scale not given: the % may be the effect or the level left
Outline: (§2)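 Larvae were reared on castor leaves at 25 ± 2 °C. In a no-choice test, compound in acetone was painted on the abaxial side of castor leaf disks and air-dried. Five freshly molted third-instar larvae, starved 4 h, were placed per Petri dish with wet cotton. There were five replicates. After 24 h, consumed leaf area was read on a leaf area meter. %AF = 100 − (treated/control)×100.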

Earias vittella [10] = test: Insecticidal activity against female adult Earias vitella assessed as adult longevity time at 5 ug/cm3 administered through artificial diet containing Abelmoschus esculentus seed powder (reference value: 8.6 +/- 0.48 days)
Spodoptera litura [11] = test: Insecticidal activity against third-instar larval stage of Spodoptera litura in compound-treated castor leaves assessed as total larval duration time at 10 ug/cm2 (reference value: 12.4 +/- 0.48 days)
Earias vittella [12] = test: Insecticidal activity against third-instar larval stage of Earias vitella assessed as total larval duration time at 5 ug/cm3 administered through artificial diet containing Abelmoschus esculentus seed powder (reference value: 8.2 +/- 0.48 days)
Earias vittella [13] = test: Insecticidal activity against pupal stage of Earias vitella assessed as pupal duration time at 10 ug/cm3 administered through artificial diet containing Abelmoschus esculentus seed powder (reference value: 6.4 +/- 0.21 days)
Spodoptera litura [14] = test: Insecticidal activity against female adult Spodoptera litura in compound-treated castor leaves assessed as adult longevity time at 5 ug/cm2 (reference value: 10 +/- 0.63 days)
Earias vittella [15] = test: Insecticidal activity against third-instar larval stage of Earias vitella assessed as total larval duration time at 10 ug/cm3 administered through artificial diet containing Abelmoschus esculentus seed powder (reference value: 8.2 +/- 0.48 days)
Spodoptera litura [16] = test: Insecticidal activity against adult Spodoptera litura in compound-treated castor leaves assessed as adult deformity at 10 ug/cm2 relative to control
Spodoptera litura [17] = test: Insecticidal activity against adult Spodoptera litura in compound-treated castor leaves assessed as adult emergence at 5 ug/cm2 relative to control
Earias vittella [18] = test: Insecticidal activity against third-instar larval stage of Earias vitella assessed as larval mortality at 5 ug/cm3 administered through artificial diet containing Abelmoschus esculentus seed powder (reference value: 4%)
Earias vittella [19] = test: Insecticidal activity against pupal stage of Earias vitella assessed as pupal mortality at 5 ug/cm3 administered through artificial diet containing Abelmoschus esculentus seed powder (reference value: 8%)
Spodoptera litura [20] = test: Insecticidal activity against adult Spodoptera litura in compound-treated castor leaves assessed as adult deformity at 5 ug/cm2 relative to control
Spodoptera litura [21] = test: Insecticidal activity against third-instar larval stage of Spodoptera litura in compound-treated castor leaves assessed as larval mortality at 10 ug/cm2 relative to control
Spodoptera litura [22] = test: Insecticidal activity against third-instar larval stage of Spodoptera litura in compound-treated castor leaves assessed as total larval duration time at 5 ug/cm2 (reference value: 12.4 +/- 0.48 days)
Spodoptera litura [23] = test: Insecticidal activity against pupal stage of Spodoptera litura in compound-treated castor leaves assessed as pupal duration time at 5 ug/cm2 (reference value: 9.2 +/- 0.74 days)
Earias vittella [24] = test: Antifeedant activity against third-instar larval stage of Earias vitella assessed as decrease in diet consumption at 10 ug/cm3 administered through artificial diet containing Abelmoschus esculentus seed powder after 24 hr relative to acetone-treated control; design: scale not given: the % may be the effect or the level left; outline: as §1
Earias vittella [25] = test: Insecticidal activity against pupal stage of Earias vitella assessed as pupal duration time at 5 ug/cm3 administered through artificial diet containing Abelmoschus esculentus seed powder (reference value: 6.4 +/- 0.21 days)
Earias vittella [26] = test: Insecticidal activity against female adult Earias vitella assessed as adult longevity time at 10 ug/cm3 administered through artificial diet containing Abelmoschus esculentus seed powder (reference value: 8.6 +/- 0.48 days)
Spodoptera litura [27] = test: Insecticidal activity against male adult Spodoptera litura in compound-treated castor leaves assessed as adult longevity time at 5 ug/cm2 (reference value: 9.4 +/- 0.48 days)
Earias vittella [28] = test: Insecticidal activity against male adult Earias vitella assessed as adult longevity time at 5 ug/cm3 administered through artificial diet containing Abelmoschus esculentus seed powder (reference value: 8.2 +/- 0.4 days)
Earias vittella [29] = test: Insecticidal activity against adult Earias vitella assessed as adult emergence at 5 ug/cm3 administered through artificial diet containing Abelmoschus esculentus seed powder (reference value: 88%)
Spodoptera litura [30] = test: Insecticidal activity against pupal stage of Spodoptera litura in compound-treated castor leaves assessed as pupal mortality at 10 ug/cm2 relative to control
Spodoptera litura [31] = test: Insecticidal activity against male adult Spodoptera litura in compound-treated castor leaves assessed as adult longevity time at 10 ug/cm2 (reference value: 9.4 +/- 0.48 days)
Earias vittella [32] = test: Insecticidal activity against adult Earias vitella assessed as adult deformity at 10 ug/cm3 administered through artificial diet containing Abelmoschus esculentus seed powder (reference value: 4%)
Earias vittella [33] = test: Insecticidal activity against pupal stage of Earias vitella assessed as pupal weight at 5 ug/cm3 administered through artificial diet containing Abelmoschus esculentus seed powder (reference value: 88.2 +/- 4.01 mg)
Earias vittella [34] = test: Insecticidal activity against adult Earias vitella assessed as adult emergence at 10 ug/cm3 administered through artificial diet containing Abelmoschus esculentus seed powder (reference value: 88%)
Spodoptera litura [35] = test: Insecticidal activity against female adult Spodoptera litura in compound-treated castor leaves assessed as adult longevity time at 10 ug/cm2 (reference value: 10 +/- 0.63 days)
Spodoptera litura [36] = test: Insecticidal activity against pupal stage of Spodoptera litura in compound-treated castor leaves assessed as pupal mortality at 5 ug/cm2 relative to control
Spodoptera litura [37] = test: Antifeedant activity against third-instar larval stage of Spodoptera litura in compound-treated castor leaves assessed as decrease in diet consumption at 5 ug/cm2 after 24 hr by no-choice leaf disk assay relative to acetone-treated control; design: scale not given: the % may be the effect or the level left; outline: as §2
Spodoptera litura [38] = test: Insecticidal activity against third-instar larval stage of Spodoptera litura in compound-treated castor leaves assessed as larval mortality at 5 ug/cm2 relative to control
Earias vittella [39] = test: Insecticidal activity against male adult Earias vitella assessed as adult longevity time at 10 ug/cm3 administered through artificial diet containing Abelmoschus esculentus seed powder (reference value: 8.2 +/- 0.4 days)
Spodoptera litura [40] = test: Insecticidal activity against pupal stage of Spodoptera litura in compound-treated castor leaves assessed as pupal weight at 5 ug/cm2 (reference value: 302.4 +/- 5.9 mg)

SMILES | Activity (Earias vittella [1]) | mortality (Earias vittella [2]) | Activity (Earias vittella [3]) | Activity (Earias vittella [4]) | Time (Spodoptera litura [5]) | Activity (Spodoptera litura [6]) | mortality (Earias vittella [7]) | Activity (Spodoptera litura [8]) | Activity (Spodoptera litura [9]) | Time (Earias vittella [10]) | Time (Spodoptera litura [11]) | Time (Earias vittella [12]) | Time (Earias vittella [13]) | Time (Spodoptera litura [14]) | Time (Earias vittella [15]) | Activity (Spodoptera litura [16]) | Activity (Spodoptera litura [17]) | mortality (Earias vittella [18]) | mortality (Earias vittella [19]) | Activity (Spodoptera litura [20]) | further results
CC(=O)OC[C@@]12[C@@H](OC(C)=O)C[C@@H](C)[C@](C)([C@@H]3C[C@H]4C=CO[C@H]4O3)[C@H]1C[C@@H](O)[C@H](OC(=O)C(C)(C)OC(C)=O)[C@]21CO1 [CLERODENDRIN C] | 4% | 22.5% | 66.2 mg | 31% | 10.6 days | 282.2 mg | 8% | 69.6% | 65% | 7.6 days | 12.5 days | 8.4 days | 7.8 days | 8.9 days | 8.2 days | 8% | 76% | 4% | 20% | 4% | mortality at 10 µg/cm2 (Spodoptera litura [21]): 14%; Time (Spodoptera litura [22]): 12.5 days; Time (Spodoptera litura [23]): 10 days; Activity (Earias vittella [24]): 41.54%; Time (Earias vittella [25]): 7.2 days; Time (Earias vittella [26]): 7.2 days; Time (Spodoptera litura [27]): 9.2 days; Time (Earias vittella [28]): 7 days; Activity (Earias vittella [29]): 76%; mortality at 10 µg/cm2 (Spodoptera litura [30]): 22.7%; Time (Spodoptera litura [31]): 8.5 days; Activity (Earias vittella [32]): 8%; Activity (Earias vittella [33]): 69 mg; Activity (Earias vittella [34]): 70.5%; Time (Spodoptera litura [35]): 8.2 days; mortality at 5 µg/cm2 (Spodoptera litura [36]): 20.2%; Activity (Spodoptera litura [37]): 56%; mortality at 5 µg/cm2 (Spodoptera litura [38]): 12.5%; Time (Earias vittella [39]): 6.8 days; Activity (Spodoptera litura [40]): 289.8 mg
CC[C@@](C)(OC(C)=O)C(=O)O[C@H]1[C@H](OC(C)=O)C[C@@H]2[C@@](C)([C@@H]3C[C@H]4C=CO[C@H]4O3)[C@H](C)C[C@H](OC(C)=O)[C@@]2(COC(C)=O)[C@@]12CO2 [CLERODENDRIN B ACETATE] | 4% | 32% | 64.2 mg | 51% | 11 days | 273.2 mg | 4% | 64% | 75% | 7.4 days | 13.1 days | 9.2 days | 8.8 days | 8.2 days | 9.7 days | 8.8% | 72% | 4% | 24% | 4.8% | mortality at 10 µg/cm2 (Spodoptera litura [21]): 24%; Time (Spodoptera litura [22]): 12.6 days; Time (Spodoptera litura [23]): 10.2 days; Activity (Earias vittella [24]): 69%; Time (Earias vittella [25]): 7 days; Time (Earias vittella [26]): 7.2 days; Time (Spodoptera litura [27]): 9 days; Time (Earias vittella [28]): 6.8 days; Activity (Earias vittella [29]): 72.5%; mortality at 10 µg/cm2 (Spodoptera litura [30]): 27%; Time (Spodoptera litura [31]): 8.5 days; Activity (Earias vittella [32]): 4%; Activity (Earias vittella [33]): 71.2 mg; Activity (Earias vittella [34]): 64%; Time (Spodoptera litura [35]): 8 days; mortality at 5 µg/cm2 (Spodoptera litura [36]): 22.7%; Activity (Spodoptera litura [37]): 65.8%; mortality at 5 µg/cm2 (Spodoptera litura [38]): 20%; Time (Earias vittella [39]): 6.4 days; Activity (Spodoptera litura [40]): 284.4 mg
